For one series, the system named is MDA-MB-231 (Breast). Description: Resazurin antiproliferative assay, 72 h. The following applies: read-out: IC50 MDA-MB-231 (Breast). The series is classed as cell-based. In short, it runs like this:
(§1)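 Cells were incubated with test compound for 72 h. Viability was read by the fluorescence-based resazurin assay (reduction to resorufin), chosen because formazan absorbance (400–800 nm) interferes with colorimetric probes. IC50 values were derived for each line. The panel was cancer lines plus MRC-5 normal lung fibroblasts.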
On the technique in general: Alamar Blue is a resazurin reagent that responds to reducing activity.

The test system of series [1] is ferritin heavy chain (ferritin H). Description: Western blot of ferritin H expression in A2780 cells. The format is cell-based. To be noted: A2780, 40 μM, 24 h. In short, it runs like this:
(§2)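 Cells were treated with test compound for 24 h; A2780 cells were treated at 40 μM. Lysates were analysed by Western blot for TfR1 and ferritin heavy chain, with β-actin as loading control. n=4; t-tests against DMSO vehicle. Ferric ammonium citrate supplementation served as an iron-replete comparison in A2780.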

The nature of series [2]: In vitro calcein competition for Fe. To be noted: 50 mM HEPES buffer pH 7.4 and MeOH 3:1 v/v. In short, it runs like this:
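Cell-free competition: calcein was quenched with Fe(II) (1.0 equiv) in 50 mM HEPES pH 7.4/MeOH (3:1 v/v). Test compound was then added, and recovery of calcein fluorescence was taken as displacement of iron from the probe.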

The test system of series [3] is A2780 ovarian cancer cells. Description: Apoptotic cell death by flow cytometry. The following applies: A2780, 40 μM, 48 h. The format is cell-based. In short, it runs like this: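 A2780 ovarian cancer cells were exposed to test compound (40 μM) for 48 h. Flow cytometry then scored the fractions of cells in early and late apoptosis. Runs were in triplicate, reported as mean ± standard deviation, with t-tests against DMSO vehicle.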
(In general: A flow cytometer gives signals particle by particle.)

The subject of series [4] is A2780 ovarian cancer cells. Description: Cell cycle distribution by flow cytometry. The format is cell-based. To be noted: A2780, 40 μM, 24 h. In short, it runs like this: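 A2780 cells were treated with test compound at 40 μM for 24 h, then analysed by flow cytometry for cell-cycle phase distribution. Triplicate experiments; mean ± standard deviation; t-tests against DMSO vehicle only.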

Series [5] deals with transferrin receptor 1 (TfR1). The experiment in a line: Western blot of TfR1 expression in MRC-5 cells. The format is cell-based. To be noted: MRC-5, 24 h. In short, it runs like this: as §2
Background: In western blotting, separated proteins are transferred to a membrane and probed.

For the next series, the system named is MRC-5 (Normal lung). The experiment in a line: Resazurin antiproliferative assay, 72 h. The series is classed as cell-based. The following applies: read-out: IC50 MRC-5 (Normal lung), mean ± SDM, n=3. In short, it runs like this: as §1
The test system of the next series is Caco-2 (Colon). The experiment in a line: Resazurin antiproliferative assay, 72 h. The format is cell-based. The following applies: read-out: IC50 Caco-2 (Colon). In short, it runs like this:
as §1

Series [6] relates to tested cancer cell lines (A2780, MDA-MB-231, Caco-2, A549). Description: Resazurin antiproliferative assay, summary over the cancer cell panel. The following applies: 72 h, read-out: IC50 range in the tested cancer cell lines. The format is cell-based. In short, it runs like this: as §1
Series [7] deals with A2780 ovarian cancer cells. The experiment in a line: Intracellular calcein assay. The series is classed as cell-based. The following applies: A2780, 40 μM, 24 h. In short, it runs like this:
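Calcein-AM delivered calcein to the cytosol, where it is partly quenched by labile iron. Cells were incubated with test compound (40 μM), and the rise in calcein fluorescence was measured against DMSO vehicle. A2780 cells were sampled after 1, 3 and 24 h. Triplicate; mean ± standard deviation; t-tests.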

A further series relates to A549 (Lung). The experiment in a line: Resazurin antiproliferative assay, 72 h. To be noted: read-out: IC50 A549 (Lung). The series is classed as cell-based. In short, it runs like this:
as §1

The subject of series [8] is transferrin receptor 1 (TfR1). Description: Western blot of TfR1 expression in A2780 cells. The series is classed as cell-based. The following applies: A2780, 40 μM, 24 h. In short, it runs like this:
as §2

In series [9] the test system is ferritin heavy chain (ferritin H). The experiment in a line: Western blot of ferritin H expression in MRC-5 cells. The format is cell-based. To be noted: MRC-5, 24 h. In short, it runs like this: as §2
A further series concerns A2780 (Ovary). The experiment in a line: Resazurin antiproliferative assay, 72 h. The series is classed as cell-based. The following applies: read-out: IC50 A2780 (Ovary). In short, it runs like this: as §1
The next series concerns A2780 cells. The format is cell-based. To be noted: A2780, 40 μM, 48 h, FAC (50 μM) or holo-Tf (50 μM).
In series [10] the test system is MRC-5 normal lung fibroblasts. The experiment in a line: Intracellular calcein assay. The format is cell-based. The following applies: MRC-5, 40 μM, 24 h.
A short description of series [11]: Distribution coefficient by shake-flask method. The format is physicochemical. The following applies: octanol and PBS (pH 7.4), HPLC.
Series [12] can be described thus: Stability / reduction kinetics in fetal bovine serum by HPLC. The format is in vitro ADME.
Where [13] appears, read: resazurin assay, 72 h, mean ± SDM, n=3.

Like-named read-outs stand apart in the source and are kept apart here.

By IC50 is commonly meant the midpoint of a concentration-inhibition curve. Turning to `O=C(O)c1ccc(-n2nc(-c3ccccc3O)nc2-c2ccccc2O)cc1` [DFX, deferasirox], the IC50 was 17 ± 1 µM with MDA-MB-231 (Breast) (Homo sapiens, MDA-MB-231, 72 h); 220 ± 20 µM with MRC-5 (Normal lung); 67 ± 2 µM in the series with Caco-2 (Colon) (Homo sapiens, Caco-2, 72 h); 15 to 67 µM in series [6]; 21 ± 3 µM in the series with A549 (Lung) (Homo sapiens, A549, 72 h); 15 ± 1 µM in the series with A2780 (Ovary) (Homo sapiens, A2780, 72 h). Besides, the “Ferritin H expression level” value is reported as “degradation of ferritin” in series [1] and “maintained similar effects, albeit less pronounced” in series [9]. In addition, in series [2], the “Restoration of calcein fluorescence (displacement of Fe(II) from calcein)” value is “fully restore its initial fluorescence”. The “Cells in late apoptosis” value in series [3] was determined as 42%. Further, the “Effect on cell cycle distribution” value in series [4] is recorded as “S-phase arrest”. The TfR1 expression level result was “maintained similar effects, albeit less pronounced” in series [5] and “increase of TfR1 expression” in series [8]. In addition, the “Increase of calcein fluorescence” value in series [7] is ~ 54%; in series [10], ~ 34%. In addition, the “Effect of iron supplementation on cytotoxicity” value with A2780 cells was “could be rescued by iron supplementation”.

Take `Cc1nc(-[n+]2nc(-c3ccccc3)nn2-c2ccccc2)sc1C.[Br-]` [MTT]: the IC50 in the series on MDA-MB-231 (Breast) (setting [13]) was found to be 48 ± 7 µM; with MRC-5 (Normal lung) it was 32 ± 5 µM; in the series with Caco-2 (Colon) (setting [13]), 92 ± 7 µM; in the series on A549 (Lung) (setting [13]), 44 ± 9 µM; in the series on A2780 (Ovary) (setting [13]), 45 ± 9 µM. The “Log Do/pH7.4” value in series [11] was found to be 0.1. In addition, the “Half-life t1/2 in serum” value in [12] is > 24 h. Moreover, the “Stability (serum, 24 h), remaining” value in series [12] (24 h) came out at 58%.

For the compound `O=C(O)CC(O)(CC(=O)O)C(=O)O` [citric acid], the “Restoration of calcein fluorescence (displacement of Fe(II) from calcein)” value in series [2] is given as “fail to displace calcein-bound iron(II)”.

ferric ammonium citrate [FAC]: the “Ferritin H expression level” value is listed as “increase of ferritin H levels” in [1] and “maintained similar effects, albeit less pronounced” in series [9]. The TfR1 expression level result in [5] is reported as “maintained similar effects, albeit less pronounced”; in series [8], “decrease of TfR1”.

(Values after article PMC10521327 (Journal of the American Chemical Society, 2023).)
